ChEMBL document CHEMBL1151912, “ACE inhibitors hypothesis generation for selective design, synthesis and biological evaluation of 3-mercapto-2-methyl-propanoyl-pyrrolidine-3-imine derivatives as antihypertensive agents” (2009)
Active and inactive are the calls of the source. The rule behind the calls is not given here.

Experiments:
Felis catus [1] = assay: Hypotensive activity in anesthetized normotensive cat at 0.00285 mmol/kg; format: functional, organism-based
Felis catus [2] = assay: Antihypertensive activity in anesthetized normotensive cat assessed as mean reduction of systolic blood pressure at 0.00246 mmol/kg; format: functional, Artery
Felis catus [3] = assay: Antihypertensive activity in anesthetized normotensive cat assessed as mean reduction of systolic blood pressure at 0.00246 mmol/kg relative to control; format: functional, Artery; set-up: scale not given: the % may be the effect or the level left
How it was run: (§1)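 Normotensive adult cats dosed at 0.00246 mmol/kg. Systolic and diastolic blood pressure recorded in mmHg and reported as mean ± SE. The value is the mean % change from the control group. Significance versus control was tested at p < 0.05.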

Felis catus [4] = assay: Antihypertensive activity in anesthetized normotensive cat assessed as mean reduction of diastolic blood pressure at 0.00246 mmol/kg relative to control; format: functional, Artery; set-up: scale not given: the % may be the effect or the level left; how it was run: as §1
Felis catus [5] = assay: Antihypertensive activity in anesthetized normotensive cat assessed as mean reduction of diastolic blood pressure at 0.00246 mmol/kg; format: functional, Artery
Felis catus [6] = assay: Hypotensive activity in anesthetized normotensive cat at 0.0014 mmol/kg; format: functional, organism-based
Felis catus [7] = assay: Hypotensive activity in anesthetized normotensive cat at 0.0031 mmol/kg; format: functional, organism-based
Felis catus [8] = assay: Hypotensive activity in anesthetized normotensive cat at 0.0012 mmol/kg; format: functional, organism-based

Compound	Activity (Felis catus [1])	Systolic blood pressure (Felis catus [2]) [mmHg]	Activity (Felis catus [3]) [%]	Activity (Felis catus [4]) [%]	Diastolic blood pressure (Felis catus [5]) [mmHg]	Activity (Felis catus [6])	Activity (Felis catus [7])	Activity (Felis catus [8])
COc1ccc(CC2/C(=N/CCO)CCN2C(=O)C(C)CS)cc1 (centres undefined)	Active	106	20.83	9	113.7	–	–	–
COc1ccc(CC2C(=O)CCN2C(=O)C(C)CS)cc1 (centres undefined)	–	104.9	21.67	8	115	Active	–	–
COc1ccc(CC2/C(=N/O)CCN2C(=O)C(C)CS)cc1 (centres undefined)	–	121.9	9	12.22	109.7	–	Active	–
CCOC(=O)C(C)/N=C1\CCN(C(=O)C(C)CS)C1Cc1ccc(OC)cc1 (centres undefined)	–	93.3	30.37	32.8	84	–	–	Active
C[C@H](CS)C(=O)N1CCC[C@H]1C(=O)O [CAPTOPRIL]	–	105.9	20.91	21.89	97.6	–	–	–
